From ChEMBL document CHEMBL5154713, “Illuminating a Dark Kinase: Structure-Guided Design, Synthesis, and Evaluation of a Potent Nek1 Inhibitor and Its Effects on the Embryonic Zebrafish Pronephros” (J Med Chem, 2022)

What was measured:
[1] = target: T1, Serine/threonine-protein kinase Nek1 (Homo sapiens) (UniProt Q96PY6); assay: Inhibition of human recombinant NEK1 (1 to 505 residues) assessed as residual activity at 1 uM using RLGRDKYKTLRQIRQ as substrate incubated for 40 mins in presence of [gamma-33P]-ATP by radiometric scintillation counting assay relative to control
T1 sequence (whole entry): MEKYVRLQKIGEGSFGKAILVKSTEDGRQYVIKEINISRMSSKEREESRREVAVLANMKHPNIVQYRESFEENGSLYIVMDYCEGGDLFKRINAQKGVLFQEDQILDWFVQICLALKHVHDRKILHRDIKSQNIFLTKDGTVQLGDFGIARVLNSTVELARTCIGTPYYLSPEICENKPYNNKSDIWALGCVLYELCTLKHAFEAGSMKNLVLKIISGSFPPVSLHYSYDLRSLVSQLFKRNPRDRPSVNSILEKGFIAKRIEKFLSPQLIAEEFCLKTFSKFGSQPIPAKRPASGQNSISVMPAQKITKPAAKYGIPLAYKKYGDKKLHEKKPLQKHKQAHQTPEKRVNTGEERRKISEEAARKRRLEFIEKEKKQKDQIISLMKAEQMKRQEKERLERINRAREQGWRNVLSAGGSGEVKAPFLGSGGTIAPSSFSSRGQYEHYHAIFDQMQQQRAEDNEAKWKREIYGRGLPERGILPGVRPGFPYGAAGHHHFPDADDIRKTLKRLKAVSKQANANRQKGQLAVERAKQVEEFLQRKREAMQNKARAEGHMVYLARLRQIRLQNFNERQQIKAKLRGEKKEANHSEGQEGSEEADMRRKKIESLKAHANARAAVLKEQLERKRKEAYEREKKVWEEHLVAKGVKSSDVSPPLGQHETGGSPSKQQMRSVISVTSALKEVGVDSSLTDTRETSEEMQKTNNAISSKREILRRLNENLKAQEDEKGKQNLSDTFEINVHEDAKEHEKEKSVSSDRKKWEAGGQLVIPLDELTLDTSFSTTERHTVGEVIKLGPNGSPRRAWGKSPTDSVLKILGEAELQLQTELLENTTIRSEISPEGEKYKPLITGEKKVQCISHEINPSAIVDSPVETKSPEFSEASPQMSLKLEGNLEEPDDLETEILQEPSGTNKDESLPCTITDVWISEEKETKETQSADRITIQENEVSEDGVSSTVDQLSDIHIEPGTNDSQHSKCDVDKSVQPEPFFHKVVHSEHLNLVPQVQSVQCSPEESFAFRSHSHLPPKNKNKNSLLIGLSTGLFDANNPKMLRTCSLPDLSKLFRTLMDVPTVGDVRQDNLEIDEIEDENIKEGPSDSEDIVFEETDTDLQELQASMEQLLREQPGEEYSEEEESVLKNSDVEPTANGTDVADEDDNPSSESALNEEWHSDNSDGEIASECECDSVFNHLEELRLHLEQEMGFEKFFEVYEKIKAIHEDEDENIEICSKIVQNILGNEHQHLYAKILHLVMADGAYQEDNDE
Method in brief: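 Eurofins KinaseProfiler radiometric panel, compound at 1 μM, ATP at 10 μM or within 15 μM of apparent Km. For Nek1 (1−505): 8 mM MOPS pH 7.0, 0.2 mM EDTA, 250 μM peptide, 10 mM Mg acetate, [γ-33P]-ATP, 40 min at room temperature. Stopped with 0.5% phosphoric acid, filtermat spotting, scintillation counting. Mean of two independent experiments.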

[2] = target: Platelet-derived growth factor receptor beta (Homo sapiens) (UniProt P09619); assay: Inhibition of human PDGFRbeta (557 to end residues) assessed as residual activity at 1 uM using poly(Glu, Tyr) 4:1 as substrate measured after 40 mins in presence of [gamma33P]ATP by scintillation counting method relative to control
Sequence of Platelet-derived growth factor receptor beta (Homo sapiens) (P09619 whole entry): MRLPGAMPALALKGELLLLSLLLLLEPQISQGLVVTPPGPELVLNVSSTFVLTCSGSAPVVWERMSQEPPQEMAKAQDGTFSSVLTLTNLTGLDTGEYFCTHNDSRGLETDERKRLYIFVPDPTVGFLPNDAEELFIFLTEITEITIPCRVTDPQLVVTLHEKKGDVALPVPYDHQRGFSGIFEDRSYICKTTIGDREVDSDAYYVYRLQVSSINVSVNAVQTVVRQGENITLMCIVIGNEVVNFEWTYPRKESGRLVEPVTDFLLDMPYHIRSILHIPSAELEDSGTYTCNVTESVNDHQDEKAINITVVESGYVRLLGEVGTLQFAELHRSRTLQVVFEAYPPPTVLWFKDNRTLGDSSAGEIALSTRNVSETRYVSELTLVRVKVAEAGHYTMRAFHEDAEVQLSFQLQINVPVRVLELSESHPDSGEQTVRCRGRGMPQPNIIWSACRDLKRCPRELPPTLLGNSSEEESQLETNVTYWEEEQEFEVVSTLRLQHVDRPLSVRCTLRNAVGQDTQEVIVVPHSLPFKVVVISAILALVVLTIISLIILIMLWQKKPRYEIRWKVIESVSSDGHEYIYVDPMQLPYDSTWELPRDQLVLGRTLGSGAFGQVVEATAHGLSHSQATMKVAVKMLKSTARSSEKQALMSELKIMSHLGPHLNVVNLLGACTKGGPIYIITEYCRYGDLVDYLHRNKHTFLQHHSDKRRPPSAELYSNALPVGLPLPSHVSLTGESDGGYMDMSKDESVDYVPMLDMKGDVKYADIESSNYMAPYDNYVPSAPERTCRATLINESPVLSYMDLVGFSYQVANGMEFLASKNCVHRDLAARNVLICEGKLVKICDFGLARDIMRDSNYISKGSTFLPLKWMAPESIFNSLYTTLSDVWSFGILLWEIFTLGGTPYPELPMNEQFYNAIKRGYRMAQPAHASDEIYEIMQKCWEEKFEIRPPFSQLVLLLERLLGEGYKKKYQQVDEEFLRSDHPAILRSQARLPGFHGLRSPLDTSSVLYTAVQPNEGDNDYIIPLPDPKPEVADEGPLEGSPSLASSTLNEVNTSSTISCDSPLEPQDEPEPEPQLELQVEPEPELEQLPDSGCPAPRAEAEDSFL
Method in brief: (§1)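 Commercial radiometric panel of 50 kinases. Each recombinant human kinase was tested at a single compound concentration of 1 μM. ATP was set within 15 μM of the apparent Km for ATP for each kinase. Residual activity is relative to control and is the mean of two independent experiments.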

[3] = target: MAP kinase-activated protein kinase 2 (Homo sapiens) (UniProt P49137); assay: Inhibition of recombinant human MAPKAPK2 (46 to end residues) assessed as residual activity at 1 uM using KKLNRTLSVA as substrate incubated for 40 mins in presence of [gamma-33P]-ATP by radiometric scintillation counting method relative to control; method in brief: as §1
Sequence of MAP kinase-activated protein kinase 2 (Homo sapiens) (P49137 whole entry, looked up): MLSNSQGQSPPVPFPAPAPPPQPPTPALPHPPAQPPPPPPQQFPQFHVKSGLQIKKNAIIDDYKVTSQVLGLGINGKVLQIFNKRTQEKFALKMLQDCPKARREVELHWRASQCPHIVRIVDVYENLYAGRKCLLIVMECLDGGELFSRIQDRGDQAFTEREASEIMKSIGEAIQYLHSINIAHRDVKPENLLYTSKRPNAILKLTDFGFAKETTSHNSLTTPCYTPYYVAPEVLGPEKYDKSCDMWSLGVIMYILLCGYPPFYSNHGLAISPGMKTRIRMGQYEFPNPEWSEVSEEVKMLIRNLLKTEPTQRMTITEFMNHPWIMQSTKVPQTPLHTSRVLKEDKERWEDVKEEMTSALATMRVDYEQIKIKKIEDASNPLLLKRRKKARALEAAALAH

[4] = target: Protein-tyrosine kinase 6 (Homo sapiens) (UniProt Q13882); assay: Inhibition of recombinant full length human BRK assessed as residual activity at 1 uM using poly(Glu, Tyr) 4:1 as substrate incubated for 40 mins in presence of [gamma-33ATP] by scintillation counting based radiometry assay relative to control; method in brief: as §1
Sequence of Protein-tyrosine kinase 6 (Homo sapiens) (Q13882 whole entry, looked up, canonical isoform): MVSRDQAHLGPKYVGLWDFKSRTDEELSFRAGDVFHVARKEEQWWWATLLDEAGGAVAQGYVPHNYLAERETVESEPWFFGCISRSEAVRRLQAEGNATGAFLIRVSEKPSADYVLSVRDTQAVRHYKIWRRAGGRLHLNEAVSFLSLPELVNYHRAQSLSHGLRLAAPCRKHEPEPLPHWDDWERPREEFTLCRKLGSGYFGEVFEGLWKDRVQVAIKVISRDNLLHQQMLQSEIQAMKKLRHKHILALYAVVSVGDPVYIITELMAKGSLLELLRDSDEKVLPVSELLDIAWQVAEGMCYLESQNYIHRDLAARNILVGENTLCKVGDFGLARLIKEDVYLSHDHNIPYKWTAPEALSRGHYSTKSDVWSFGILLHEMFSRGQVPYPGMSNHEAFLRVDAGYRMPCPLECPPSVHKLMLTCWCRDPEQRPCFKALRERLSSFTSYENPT

[5] = target: Phosphatidylinositol 4,5-bisphosphate 3-kinase catalytic subunit gamma isoform (Homo sapiens) (UniProt P48736); assay: Inhibition of human full length PI3Kgamma assessed as residual activity at 1 uM using phosphatidylinositol-4, 5-bisphosphate as substrate incubated for 40 mins in presence of ATP by HTRF assay relative to control
Sequence of Phosphatidylinositol 4,5-bisphosphate 3-kinase catalytic subunit gamma isoform (Homo sapiens) (P48736 whole entry, looked up, canonical isoform): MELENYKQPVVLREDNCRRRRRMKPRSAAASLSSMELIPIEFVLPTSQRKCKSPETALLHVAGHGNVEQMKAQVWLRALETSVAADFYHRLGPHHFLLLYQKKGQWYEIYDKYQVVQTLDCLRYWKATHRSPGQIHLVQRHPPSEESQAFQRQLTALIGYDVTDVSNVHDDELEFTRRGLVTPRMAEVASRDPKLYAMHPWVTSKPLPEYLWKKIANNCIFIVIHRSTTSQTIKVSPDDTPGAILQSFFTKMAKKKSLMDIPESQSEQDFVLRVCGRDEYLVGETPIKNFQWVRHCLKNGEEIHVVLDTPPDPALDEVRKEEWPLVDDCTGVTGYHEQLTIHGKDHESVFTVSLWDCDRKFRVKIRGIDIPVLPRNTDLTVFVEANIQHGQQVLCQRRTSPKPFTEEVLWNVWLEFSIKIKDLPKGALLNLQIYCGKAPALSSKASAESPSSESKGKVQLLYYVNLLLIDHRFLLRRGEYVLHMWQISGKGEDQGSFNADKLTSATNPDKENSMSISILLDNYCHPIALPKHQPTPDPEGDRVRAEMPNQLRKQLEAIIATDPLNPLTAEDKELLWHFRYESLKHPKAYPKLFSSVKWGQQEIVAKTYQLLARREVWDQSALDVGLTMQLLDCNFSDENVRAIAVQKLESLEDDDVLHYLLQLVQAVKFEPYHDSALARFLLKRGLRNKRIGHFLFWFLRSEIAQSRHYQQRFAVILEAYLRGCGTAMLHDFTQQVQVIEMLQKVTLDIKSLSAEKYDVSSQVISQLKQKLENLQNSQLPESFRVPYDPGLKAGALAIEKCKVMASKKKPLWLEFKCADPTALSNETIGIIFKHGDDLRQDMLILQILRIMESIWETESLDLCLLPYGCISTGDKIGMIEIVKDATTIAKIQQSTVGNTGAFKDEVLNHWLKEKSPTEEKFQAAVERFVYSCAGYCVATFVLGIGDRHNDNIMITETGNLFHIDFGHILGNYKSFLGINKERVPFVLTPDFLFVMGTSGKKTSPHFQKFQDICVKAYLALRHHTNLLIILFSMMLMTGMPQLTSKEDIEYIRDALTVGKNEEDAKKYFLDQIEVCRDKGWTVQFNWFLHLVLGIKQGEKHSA

[6] = target: Serine/threonine-protein kinase Nek2 (Homo sapiens) (UniProt P51955); assay: Inhibition of human full length recombinant NEK2 assessed as residual activity at 1 uM using poly(Glu, Tyr) 4:1 as substrate incubated for 40 mins in presence of [gamma 33P]-ATP by radiometric scintillation counting assay relative to control; method in brief: as §1
[7] = target: Serine/threonine-protein kinase Nek11 (Homo sapiens) (UniProt Q8NG66); assay: Inhibition of human full length recombinant NEK11 assessed as residual activity at 1 uM using myelin basic protein as substrate incubated for 40 mins in presence of [gamma 33P]-ATP by radiometric scintillation counting assay relative to control; method in brief: as §1
[8] = target: Serine/threonine-protein kinase 4 (Homo sapiens) (UniProt Q13043); assay: Inhibition of human full length recombinant MST1 assessed as residual activity at 1 uM using KKSRGDYMTMQIG as substrate incubated for 40 mins in presence of [gamma 33P]-ATP by radiometric scintillation counting assay relative to control; method in brief: as §1
Sequence of Serine/threonine-protein kinase 4 (Homo sapiens) (Q13043 whole entry, the tested form may be a part): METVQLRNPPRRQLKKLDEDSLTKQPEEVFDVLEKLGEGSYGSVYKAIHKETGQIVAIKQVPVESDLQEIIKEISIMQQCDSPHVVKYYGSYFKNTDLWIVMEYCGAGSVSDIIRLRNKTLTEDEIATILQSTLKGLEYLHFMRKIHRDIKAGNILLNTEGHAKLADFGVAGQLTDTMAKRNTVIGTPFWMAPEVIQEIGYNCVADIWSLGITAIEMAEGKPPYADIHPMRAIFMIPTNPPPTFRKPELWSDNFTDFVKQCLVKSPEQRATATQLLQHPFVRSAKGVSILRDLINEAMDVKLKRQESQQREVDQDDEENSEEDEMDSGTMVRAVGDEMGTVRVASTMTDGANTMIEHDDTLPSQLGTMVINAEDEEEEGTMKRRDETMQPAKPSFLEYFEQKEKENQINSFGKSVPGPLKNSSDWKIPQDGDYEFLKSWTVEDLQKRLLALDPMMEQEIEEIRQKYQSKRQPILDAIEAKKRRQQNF

[9] = target: Mitogen-activated protein kinase kinase kinase 5 (Homo sapiens) (UniProt Q99683); assay: Inhibition of recombinant human ASK1 (649 to 946 residues) assessed as residual activity at 1 uM using myelin basic protein as substrate measured after 40 mins in presence of [gamma33P]ATP by radiometric scintillation counting method; method in brief: as §1
Sequence of Mitogen-activated protein kinase kinase kinase 5 (Homo sapiens) (Q99683 whole entry, the tested form may be a part): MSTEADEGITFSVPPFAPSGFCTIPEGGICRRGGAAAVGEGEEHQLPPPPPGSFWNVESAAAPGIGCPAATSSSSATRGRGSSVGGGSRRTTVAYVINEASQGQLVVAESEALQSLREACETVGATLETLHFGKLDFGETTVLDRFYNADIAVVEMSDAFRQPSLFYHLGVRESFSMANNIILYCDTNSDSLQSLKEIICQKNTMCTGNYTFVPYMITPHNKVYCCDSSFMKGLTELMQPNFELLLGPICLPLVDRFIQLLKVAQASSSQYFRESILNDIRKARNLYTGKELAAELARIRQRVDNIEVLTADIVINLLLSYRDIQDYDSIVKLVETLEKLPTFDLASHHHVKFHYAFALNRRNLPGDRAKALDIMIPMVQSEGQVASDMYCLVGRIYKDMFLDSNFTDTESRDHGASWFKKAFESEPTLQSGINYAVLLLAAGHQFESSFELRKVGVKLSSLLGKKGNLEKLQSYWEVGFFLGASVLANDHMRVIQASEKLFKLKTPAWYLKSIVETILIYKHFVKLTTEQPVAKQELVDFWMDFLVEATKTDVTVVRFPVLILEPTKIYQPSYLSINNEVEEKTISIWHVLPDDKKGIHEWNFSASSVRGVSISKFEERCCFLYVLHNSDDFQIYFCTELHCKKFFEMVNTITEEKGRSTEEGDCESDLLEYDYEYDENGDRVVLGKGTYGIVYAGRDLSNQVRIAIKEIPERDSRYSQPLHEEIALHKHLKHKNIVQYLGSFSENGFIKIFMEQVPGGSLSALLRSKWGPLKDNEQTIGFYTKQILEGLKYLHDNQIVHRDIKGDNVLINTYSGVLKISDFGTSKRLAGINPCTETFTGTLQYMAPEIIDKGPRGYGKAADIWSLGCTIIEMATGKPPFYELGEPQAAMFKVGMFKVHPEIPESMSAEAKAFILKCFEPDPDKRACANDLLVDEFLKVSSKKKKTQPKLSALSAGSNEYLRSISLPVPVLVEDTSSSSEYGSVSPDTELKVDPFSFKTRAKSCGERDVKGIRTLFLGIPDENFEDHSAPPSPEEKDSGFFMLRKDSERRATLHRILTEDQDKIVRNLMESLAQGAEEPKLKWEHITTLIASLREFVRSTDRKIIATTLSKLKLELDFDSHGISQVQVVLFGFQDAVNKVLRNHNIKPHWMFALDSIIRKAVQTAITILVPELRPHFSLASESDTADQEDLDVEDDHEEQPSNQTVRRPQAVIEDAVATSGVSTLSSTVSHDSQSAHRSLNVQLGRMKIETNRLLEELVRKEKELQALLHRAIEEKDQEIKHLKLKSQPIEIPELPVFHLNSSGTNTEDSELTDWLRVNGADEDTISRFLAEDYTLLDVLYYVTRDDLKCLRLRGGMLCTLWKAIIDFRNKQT

[10] = Toxicity in wild-type Zebrafish embryos assessed as effect on body curvature at 0.05 to 30 uM measured upto 120 hrs; design: species or system Danio rerio; conditions: in vivo, dose 0.05-30 µM
Method in brief: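 Wild-type embryos, 15 per group with intact chorions, dosed at 6 hpf with 0.05–30 μM final concentrations in E3, diluted from a DMSO stock. Survival checked every 24 h by heartbeat over 120 h, and phenotypes assessed visually. At least triplicate, 5 replicates at 30 μM.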

In the case of `O=S(=O)(N[C@@H](CO)Cc1c[nH]c2ccccc12)c1ccc(-c2ccnc3[nH]ccc23)cc1`, the Activity [1] is reported as 4%, the Activity [2] is reported as > 75% and the Activity [3] is reported as > 75%. For the same molecule, the Activity [4] was > 75%, the Activity [5] was > 75% and the Activity [6] was > 75%. The Activity [7] was > 75%, the Activity [8] was > 75% and the Activity [9] was > 75%. For the same molecule, the Activity [10] was “Non-Toxic”.
